“And” between values parts separate entries of the source, which are not always exact repeats. Equal entries are not always repeated.
Assays:
[1] = target: T1, Muscarinic acetylcholine receptor M4 (Homo sapiens) (UniProt P08173); assay: Positive allosteric modulation of human M4 receptor expressed in CHO cells co-expressing Gqi5 assessed as increase in acetylcholine-induced calcium mobilization relative to acetylcholine; type: functional, cell-based
T1 sequence (whole entry): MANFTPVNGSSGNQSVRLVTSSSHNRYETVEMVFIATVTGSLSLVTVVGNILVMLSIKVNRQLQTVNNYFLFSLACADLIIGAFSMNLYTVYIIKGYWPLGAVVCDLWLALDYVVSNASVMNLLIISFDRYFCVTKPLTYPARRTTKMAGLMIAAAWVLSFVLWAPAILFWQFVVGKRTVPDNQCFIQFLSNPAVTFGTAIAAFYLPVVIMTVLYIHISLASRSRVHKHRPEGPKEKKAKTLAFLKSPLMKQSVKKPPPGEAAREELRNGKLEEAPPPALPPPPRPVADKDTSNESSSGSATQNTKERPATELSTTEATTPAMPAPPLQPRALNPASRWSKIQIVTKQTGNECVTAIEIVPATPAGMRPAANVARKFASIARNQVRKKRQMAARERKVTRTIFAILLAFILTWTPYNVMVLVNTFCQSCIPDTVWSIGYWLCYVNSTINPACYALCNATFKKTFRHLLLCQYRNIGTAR
Summary of the method: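 Calcium mobilization in CHO cells stably co-expressing hM4 and Gqi5, tested in the presence of a fixed EC20 concentration of acetylcholine. Values are means of three independent experiments, each run in triplicate.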

[2] = target: T2, Muscarinic acetylcholine receptor M4 (Homo sapiens, UniProt P08173); assay: Positive allosteric modulation of human M4 receptor expressed in CHO cells co-expressing Gqi5 assessed as increase in acetylcholine-induced calcium mobilization
T2 sequence (P08173 whole entry): T1 sequence (whole entry)

[3] = Brain to plasma permeability coefficient, Kp of the compound in Sprague-Dawley rat administered as iv cassette dose measured at 0.25 hrs post dose; type: ADME, organism-based; conditions: for Kp: brain, 0.25 h; for Kp at 0.25 h: Sprague-Dawley, brain and plasma
MDR1 = assay: Efflux ratio of permeability in MDCK2-MDR1 cells; type: ADME, cell-based, Canis lupus familiaris; conditions: dog, MDCK-MDR1
[4] = target: T3, Muscarinic acetylcholine receptor M2 (Homo sapiens, UniProt P08172); assay: Activity at human M2 receptor assessed as increase in acetylcholine-induced calcium mobilization; type: functional
T3 sequence (P08172 whole entry): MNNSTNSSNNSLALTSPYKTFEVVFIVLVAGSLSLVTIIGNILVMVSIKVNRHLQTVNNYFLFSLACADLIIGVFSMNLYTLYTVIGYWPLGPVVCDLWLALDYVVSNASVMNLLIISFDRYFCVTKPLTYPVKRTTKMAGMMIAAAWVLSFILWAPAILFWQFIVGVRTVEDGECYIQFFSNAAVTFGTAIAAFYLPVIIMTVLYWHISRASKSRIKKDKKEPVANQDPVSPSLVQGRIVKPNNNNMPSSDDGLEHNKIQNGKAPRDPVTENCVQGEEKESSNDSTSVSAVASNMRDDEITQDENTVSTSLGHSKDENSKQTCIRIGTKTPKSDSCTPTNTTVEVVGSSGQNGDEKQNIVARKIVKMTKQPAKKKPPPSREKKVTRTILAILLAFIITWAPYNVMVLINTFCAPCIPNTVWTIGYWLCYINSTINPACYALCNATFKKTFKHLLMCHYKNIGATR

[5] = Ratio of unbound brain to plasma concentration in Sprague-Dawley rat administered as iv cassette dose measured at 0.25 hrs post dose; type: ADME, organism-based
[6] = Clearance in Sprague-Dawley rat; type: ADME; conditions: in vivo
Summary of the method: (§1)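 IV and PO pharmacokinetics in male Sprague-Dawley rats, n = 1–3. The oral dose was a 2–3 mg/kg solution. Plasma clearance, Vss and oral bioavailability were determined.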

[7] = Elimination half-life in Sprague-Dawley rat; type: ADME; conditions: in vivo, read-out: beta t1/2 (converted)
Cytochrome P450 2C9 = Cytochrome P450 2C9 (Homo sapiens, UniProt P11712); assay: Inhibition of CYP2C9 (unknown origin); type: ADME
Rattus norvegicus [8] = assay: Reversal of amphetamine-induced hyperlocomotion in Sprague-Dawley rat at 3 mg/kg, po pretreated 30 mins post habituation in the chamber followed by amphetamine injection after 30 mins measured after 60 mins; type: functional
Summary of the method: (§2)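 Male Sprague-Dawley rats, n = 6–24 per dose group, were habituated in the chamber for 30 min. The compound or vehicle (10% tween-80 in water, v/v) was then given orally. Amphetamine 0.75 mg/kg was injected subcutaneously 30 min later. Total ambulations over t = 60–120 min gave % reversal of AHL, reported as mean ± SEM.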

Cytochrome P450 1A2 = target: T4, Cytochrome P450 1A2 (Homo sapiens, UniProt P05177); assay: Inhibition of CYP1A2 (unknown origin); type: ADME
T4 sequence (P05177 whole entry): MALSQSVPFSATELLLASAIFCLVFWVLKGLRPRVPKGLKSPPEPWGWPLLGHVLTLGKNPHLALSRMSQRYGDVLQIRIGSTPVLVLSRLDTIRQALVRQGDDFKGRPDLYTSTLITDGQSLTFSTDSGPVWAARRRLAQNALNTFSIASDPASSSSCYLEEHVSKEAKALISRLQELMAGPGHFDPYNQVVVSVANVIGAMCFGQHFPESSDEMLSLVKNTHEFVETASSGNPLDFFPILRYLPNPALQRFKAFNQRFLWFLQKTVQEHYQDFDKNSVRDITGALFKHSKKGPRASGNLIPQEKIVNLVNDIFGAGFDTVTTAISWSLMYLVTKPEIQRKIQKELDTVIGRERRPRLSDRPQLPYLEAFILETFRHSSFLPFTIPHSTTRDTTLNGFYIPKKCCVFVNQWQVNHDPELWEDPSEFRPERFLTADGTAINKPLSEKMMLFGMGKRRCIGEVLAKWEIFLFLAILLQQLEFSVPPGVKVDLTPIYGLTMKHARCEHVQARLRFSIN

Cytochrome P450 2D6 = Cytochrome P450 2D6 (Homo sapiens, UniProt P10635); assay: Inhibition of CYP2D6 (unknown origin); type: ADME
[9] = Volume of distribution at steady state in Sprague-Dawley rat; type: ADME; conditions: in vivo, read-out: Vdss; summary of the method: as §1
Rattus norvegicus [10] = assay: Reversal of amphetamine-induced hyperlocomotion in Sprague-Dawley rat at 56.6 mg/kg, po pretreated 30 mins post habituation in the chamber followed by amphetamine injection after 30 mins measured after 60 mins; type: functional; conditions: in the assay text read “1 mg/kg” for “56.6 mg/kg”; summary of the method: as §2
[11] = target: T5, Muscarinic acetylcholine receptor M2 (Homo sapiens) (UniProt P08172); assay: Activity at human M2 receptor assessed as increase in acetylcholine-induced calcium mobilization relative to acetylcholine; type: functional
T5 sequence (whole entry): T3 sequence (P08172 whole entry)

Rattus norvegicus [12] = assay: Reversal of amphetamine-induced hyperlocomotion in Sprague-Dawley rat at 10 mg/kg, po pretreated 30 mins post habituation in the chamber followed by amphetamine injection after 30 mins measured after 60 mins; type: functional; summary of the method: as §2
Rattus norvegicus [13] = assay: Reversal of amphetamine-induced hyperlocomotion in Sprague-Dawley rat at 30 mg/kg, po pretreated 30 mins post habituation in the chamber followed by amphetamine injection after 30 mins measured after 60 mins; type: functional; summary of the method: as §2
Cytochrome P450 3A4 = Cytochrome P450 3A4 (Homo sapiens, UniProt P08684); assay: Inhibition of CYP3A4 (unknown origin); type: ADME
Rattus norvegicus [14] = organism: Rattus norvegicus; assay: Drug metabolism in Sprague-Dawley rat assessed as aldehyde oxidase-mediated metabolism at alpha to 4-pryidyl nitrogen; type: ADME

Sequence of Cytochrome P450 3A4 (P08684 whole entry): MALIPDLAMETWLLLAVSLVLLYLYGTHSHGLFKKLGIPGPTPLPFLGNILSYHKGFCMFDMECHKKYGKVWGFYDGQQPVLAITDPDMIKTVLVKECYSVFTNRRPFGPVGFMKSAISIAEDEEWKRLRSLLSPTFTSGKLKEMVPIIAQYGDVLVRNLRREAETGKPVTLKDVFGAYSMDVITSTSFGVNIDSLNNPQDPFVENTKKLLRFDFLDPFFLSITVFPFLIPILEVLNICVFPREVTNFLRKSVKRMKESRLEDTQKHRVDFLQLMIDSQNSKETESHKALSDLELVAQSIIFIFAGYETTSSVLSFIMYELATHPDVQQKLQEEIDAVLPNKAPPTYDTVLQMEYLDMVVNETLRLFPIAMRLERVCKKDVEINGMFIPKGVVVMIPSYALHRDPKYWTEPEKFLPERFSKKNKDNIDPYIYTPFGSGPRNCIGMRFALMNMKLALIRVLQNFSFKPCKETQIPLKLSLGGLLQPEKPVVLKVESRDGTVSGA
Sequence of Cytochrome P450 2D6 (P10635 whole entry): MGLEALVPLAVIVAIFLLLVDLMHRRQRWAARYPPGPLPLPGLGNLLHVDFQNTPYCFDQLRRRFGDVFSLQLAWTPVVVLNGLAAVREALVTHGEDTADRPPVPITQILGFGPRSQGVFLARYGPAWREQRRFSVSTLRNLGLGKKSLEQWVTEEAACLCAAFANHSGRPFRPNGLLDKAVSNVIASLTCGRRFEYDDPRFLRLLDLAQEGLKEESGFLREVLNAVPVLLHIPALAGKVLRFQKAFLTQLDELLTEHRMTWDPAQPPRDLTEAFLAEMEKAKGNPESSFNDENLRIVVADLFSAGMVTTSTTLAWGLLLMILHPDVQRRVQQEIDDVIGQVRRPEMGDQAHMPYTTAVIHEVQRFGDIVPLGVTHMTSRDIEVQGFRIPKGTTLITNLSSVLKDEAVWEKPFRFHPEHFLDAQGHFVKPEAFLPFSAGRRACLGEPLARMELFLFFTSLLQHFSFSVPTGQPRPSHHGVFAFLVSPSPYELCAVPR
Sequence of Cytochrome P450 2C9 (P11712 whole entry): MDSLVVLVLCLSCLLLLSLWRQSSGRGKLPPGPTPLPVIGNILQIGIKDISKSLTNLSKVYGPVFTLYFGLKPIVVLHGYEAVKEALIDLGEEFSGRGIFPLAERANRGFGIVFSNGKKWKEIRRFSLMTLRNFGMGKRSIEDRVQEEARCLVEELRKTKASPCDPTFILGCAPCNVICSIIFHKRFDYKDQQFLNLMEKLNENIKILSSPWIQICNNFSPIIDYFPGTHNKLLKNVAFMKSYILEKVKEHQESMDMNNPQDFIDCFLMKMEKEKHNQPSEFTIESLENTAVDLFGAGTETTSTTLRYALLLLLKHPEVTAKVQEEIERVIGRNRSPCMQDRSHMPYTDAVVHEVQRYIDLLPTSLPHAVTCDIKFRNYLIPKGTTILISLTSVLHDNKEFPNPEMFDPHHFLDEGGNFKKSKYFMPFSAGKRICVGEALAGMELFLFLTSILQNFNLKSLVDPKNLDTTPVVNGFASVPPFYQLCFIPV

| SMILES | %max [1] [%] | EC50 [2] | also measured |
| --- | --- | --- | --- |
| Cc1nnc2sc(C(=O)NC3CN(C(=O)OCc4ccccc4)C3)c(N)c2c1C | 81 | 30 nM | – |
| Cc1nnc2sc(C(=O)NC3CN(C(=O)c4ccncc4)C3)c(N)c2c1C | 85 | 179 nM | Kp [3]: 0.03; efflux ratio (MDR1): 96; EC50 [4]: > 10000 nM; K(p,uu,brain) [5]: 0.37; clearance [6]: 3.1 mL/min/kg |
| Cc1nnc2sc(C(=O)NC3CN(S(=O)(=O)c4ccccc4)C3)c(N)c2c1C | 70 | 268 nM and 263 nM | – |
| COc1ccc(N2CC(NC(=O)c3sc4nnc(C)c(C)c4c3N)C2)cc1 | 81 | 1290 nM | – |
| Cc1nnc2sc(C(=O)NC3CN(C(=O)Oc4ccccc4)C3)c(N)c2c1C | 96 | 23 nM | half-life [7]: < 0.5 h; EC50 [4]: 2650 nM |
| Cc1nnc2sc(C(=O)NC3CN(c4ccnc(Cl)c4)C3)c(N)c2c1C | 87 | 185 nM | – |
| Cc1nnc2sc(C(=O)NC3CN(c4cncnc4)C3)c(N)c2c1C | 89 | 41 nM and 38.9 nM | Kp at 0.25 h [3]: < 0.05 |
| Cc1nnc2sc(C(=O)NC3CN(c4nc5ccccc5o4)C3)c(N)c2c1C | 89 | 419 nM | – |
| Cc1nnc2sc(C(=O)NC3CN(C(=O)c4ccccn4)C3)c(N)c2c1C | 91 | 564 nM | – |
| Cc1nnc2sc(C(=O)NC3CN(c4ccc(F)cc4)C3)c(N)c2c1C | 77 | 282 nM | – |
| Cc1nnc2sc(C(=O)NC3CN(c4ccc(C(F)(F)F)nc4)C3)c(N)c2c1C | 75 | 76 nM | IC50 (Cytochrome P450 2C9): > 30000 nM; Activity (Rattus norvegicus [8]): 48%; IC50 (Cytochrome P450 1A2): > 30000 nM; IC50 (Cytochrome P450 2D6): > 30000 nM; Kp [3]: 0.12; efflux ratio (MDR1): 8.5; Vd [9]: 0.89 L/kg; half-life [7]: 1.3 h; EC50 [4]: 960 nM; Activity (Rattus norvegicus [10]): 44%; %max [11]: 43%; Activity (Rattus norvegicus [12]): 55%; K(p,uu,brain) [5]: 0.33; clearance [6]: 8.8 mL/min/kg; Activity (Rattus norvegicus [13]): 55 - 56%; IC50 (Cytochrome P450 3A4): > 30000 nM |
| COc1cncc(N2CC(NC(=O)c3sc4nnc(C)c(C)c4c3N)C2)c1 | 88 | 17 nM | Kp [3]: < 0.05 |
| Cc1nnc2sc(C(=O)NC3CN(c4cncc(F)c4)C3)c(N)c2c1C | 90 | 16 nM | – |
| Cc1nnc2sc(C(=O)NC3CN(c4ccc(F)cc4F)C3)c(N)c2c1C | 94 | 37 nM | – |
| Cc1nnc2sc(C(=O)NC3CN(c4ccncc4Cl)C3)c(N)c2c1C | 86 | 8 nM | Drug metabolism (Rattus norvegicus [14]): Metabolite_Detected |
| Cc1nnc2sc(C(=O)NC3CN(c4nc5cccnc5s4)C3)c(N)c2c1C | 81 | 106 nM | Kp [3]: 0.17; EC50 [4]: 220 nM; Activity (Rattus norvegicus [12]): 16%; K(p,uu,brain) [5]: 1.3 |
| COc1cccc(N2CC(NC(=O)c3sc4nnc(C)c(C)c4c3N)C2)c1 | 77 | 141 nM and 132 nM | – |

| SMILES | %max [1] [%] | EC50 [2] | also measured |
| --- | --- | --- | --- |
| Cc1nnc2sc(C(=O)NC3CN(c4cc(F)nc(F)c4)C3)c(N)c2c1C | 84 | 11 nM | – |
| Cc1nnc2sc(C(=O)NC3CN(c4ccc(F)c(F)c4)C3)c(N)c2c1C | 84 | 28.8 nM and 30 nM | clearance [6]: 4.4 mL/min/kg |
| Cc1cccc(OC(=O)N2CC(NC(=O)c3sc4nnc(C)c(C)c4c3N)C2)c1 | 85 | 67 nM | – |
| Cc1nnc2sc(C(=O)NC3CN(c4ccncn4)C3)c(N)c2c1C | 83 | 38 nM | Kp at 0.25 h [3]: < 0.05 |
| Cc1nnc2sc(C(=O)NC3CN(c4ccccc4)C3)c(N)c2c1C | 85 | 25 nM | Kp [3]: 0.57; EC50 [4]: 1780 nM; %max [11]: 58%; K(p,uu,brain) [5]: 0.73; clearance [6]: 45 mL/min/kg |
| Cc1nnc2sc(C(=O)NC3CN(c4cccnc4F)C3)c(N)c2c1C | 82 | 29 nM | – |
| Cc1nnc2sc(C(=O)NC3CN(c4ccccc4F)C3)c(N)c2c1C | 82 | 28 nM | – |
| Cc1nnc2sc(C(=O)NC3CN(c4nc5ccccc5s4)C3)c(N)c2c1C | 87 | 439 nM | – |
| COc1cc(N2CC(NC(=O)c3sc4nnc(C)c(C)c4c3N)C2)ccn1 | 86 | 51 nM | Drug metabolism (Rattus norvegicus [14]): Metabolite_Detected |
| Cc1nnc2sc(C(=O)NC3CN(c4cnccn4)C3)c(N)c2c1C | 80 | 78 nM and 74.1 nM | Kp at 0.25 h [3]: < 0.05 |
| Cc1nnc2sc(C(=O)NC3CN(c4cccnc4)C3)c(N)c2c1C | 96 | 34 nM and 33.1 nM | Kp at 0.25 h [3]: < 0.05 |
| Cc1nnc2sc(C(=O)NCc3ccc(S(=O)(=O)C(F)(F)F)cc3)c(N)c2c1C | – | – | Activity (Rattus norvegicus [12]): 62% |
| Cc1nnc2sc(C(=O)NC3CN(c4ccccn4)C3)c(N)c2c1C | 81 | 124 nM | – |
| Cc1nnc2sc(C(=O)NC3CN(C(=O)c4ccccc4)C3)c(N)c2c1C | 85 | 773 nM | – |
| Cc1nnc2sc(C(=O)NC3CN(c4ccc(S(=O)(=O)C(F)(F)F)cc4)C3)c(N)c2c1C | 86 | 934 nM | – |
| Cc1nnc2sc(C(=O)NC3CN(C(=O)Nc4ccccc4)C3)c(N)c2c1C | 89 | 217 nM | – |
| Cc1nnc2sc(C(=O)NC3CN(c4ccc(S(=O)(=O)C(F)F)cc4)C3)c(N)c2c1C | 75 | 325 nM | – |

From ChEMBL document CHEMBL4033702, “Challenges in the development of an M4 PAM preclinical candidate: The discovery, SAR, and in vivo characterization of a series of 3-aminoazetidine-derived amides” (Bioorg Med Chem Lett, 2017)
